Reference: ChEMBL document CHEMBL5356931, “Medicinal chemistry approaches to target the MNK-eIF4E axis in cancer” (RSC Med Chem, 2023)
≈ marks a conversion by molar mass, not a printed value.

Legend:
[1] = Solubility of the compound; assay type: physicochemical
[2] = molecular target: T1, Eukaryotic translation initiation factor 4E (Homo sapiens, UniProt P06730); assay: Inhibition of eIF4E phosphorylation in human HeLa cells; assay type: cell-based
[3] = Drug exposure in mouse at 5 mg/kg,po; assay type: ADME, organism-based; parameters: dose 5 mg/kg, route po; details: in vivo
Method in brief: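 Mice received a single oral dose of 5 mg kg⁻¹. Exposure was described by oral bioavailability F (%), Cmax (ng mL⁻¹) and AUC0−t (last) (ng h mL⁻¹).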

[4] = molecular target: MAP kinase-interacting serine/threonine-protein kinase 1 (Homo sapiens) (UniProt Q9BUB5); assay: Inhibition of MNK1 (unknown origin) relative to control; details: concentration not given here
[5] = molecular target: T2, Tyrosine-protein kinase ABL1 (Homo sapiens, UniProt P00519); assay: Inhibition of ABL1 (unknown origin)
[6] = molecular target: MAP kinase-interacting serine/threonine-protein kinase 2 (Homo sapiens, UniProt Q9HBH9); assay: Inhibition of MNK2 (unknown origin)
[7] = molecular target: T1, Eukaryotic translation initiation factor 4E; assay: Binding affinity to eIF4E (unknown origin) assessed as dissociation constant
[8] = Solubility of compound at pH 7.4; assay type: physicochemical; details: buffer
K562 [9] = assay: animal or person; details: Mus musculus, K562, read-out: TGI
K562 [10] = assay: animal or person; details: Mus musculus, K562, read-out: TGI; remark: listed apart in the source
[11] = molecular target: T2, Tyrosine-protein kinase ABL1; assay: Inhibition of ABL1 (unknown origin) relative to control; details: concentration not given here
[12] = molecular target: Vascular endothelial growth factor receptor 2 (Homo sapiens, UniProt P35968); assay: Inhibition of VEGFR2 (unknown origin)
[13] = molecular target: T3, Receptor-type tyrosine-protein kinase FLT3 (Homo sapiens, UniProt P36888); assay: Inhibition of FLT3 (unknown origin)
T3 sequence (P36888 whole entry): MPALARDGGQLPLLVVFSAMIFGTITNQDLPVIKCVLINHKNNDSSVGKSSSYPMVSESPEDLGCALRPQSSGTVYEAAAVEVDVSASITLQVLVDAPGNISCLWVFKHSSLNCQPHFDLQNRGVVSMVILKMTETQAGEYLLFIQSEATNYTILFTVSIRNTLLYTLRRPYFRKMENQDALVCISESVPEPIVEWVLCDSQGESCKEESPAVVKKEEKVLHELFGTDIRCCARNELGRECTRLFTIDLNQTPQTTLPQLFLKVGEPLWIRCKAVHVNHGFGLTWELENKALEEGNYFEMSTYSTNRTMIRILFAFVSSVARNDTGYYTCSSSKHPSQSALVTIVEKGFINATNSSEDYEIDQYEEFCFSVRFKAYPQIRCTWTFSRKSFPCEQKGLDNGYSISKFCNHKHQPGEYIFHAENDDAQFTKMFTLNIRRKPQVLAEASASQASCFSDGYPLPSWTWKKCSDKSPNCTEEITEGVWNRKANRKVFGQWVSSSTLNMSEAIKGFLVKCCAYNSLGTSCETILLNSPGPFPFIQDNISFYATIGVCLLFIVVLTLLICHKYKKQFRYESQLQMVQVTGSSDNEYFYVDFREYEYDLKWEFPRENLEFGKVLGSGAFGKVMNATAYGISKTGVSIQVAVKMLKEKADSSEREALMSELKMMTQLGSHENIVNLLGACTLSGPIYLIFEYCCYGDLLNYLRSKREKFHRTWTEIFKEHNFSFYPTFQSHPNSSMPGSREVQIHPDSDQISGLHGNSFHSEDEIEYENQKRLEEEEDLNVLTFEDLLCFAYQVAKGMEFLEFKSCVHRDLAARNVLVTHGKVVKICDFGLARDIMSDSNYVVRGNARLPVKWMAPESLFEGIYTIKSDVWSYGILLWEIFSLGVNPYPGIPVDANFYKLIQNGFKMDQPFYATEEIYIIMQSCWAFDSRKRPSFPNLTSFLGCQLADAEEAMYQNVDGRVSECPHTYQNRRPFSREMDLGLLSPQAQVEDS

[14] = molecular target: Proto-oncogene tyrosine-protein kinase receptor Ret (Homo sapiens, UniProt P07949); assay: Inhibition of RET (unknown origin)
[15] = Half life in CD-1 mouse at 5 mg/kg, iv; assay type: ADME, organism-based, CD1; details: in vivo

T1 sequence (P06730 whole entry): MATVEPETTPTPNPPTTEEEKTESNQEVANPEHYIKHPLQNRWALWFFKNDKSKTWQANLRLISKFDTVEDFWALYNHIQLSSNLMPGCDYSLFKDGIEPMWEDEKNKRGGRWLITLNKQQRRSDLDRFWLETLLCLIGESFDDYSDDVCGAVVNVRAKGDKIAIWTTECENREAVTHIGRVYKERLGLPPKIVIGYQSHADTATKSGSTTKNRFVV
T2 sequence (P00519 whole entry): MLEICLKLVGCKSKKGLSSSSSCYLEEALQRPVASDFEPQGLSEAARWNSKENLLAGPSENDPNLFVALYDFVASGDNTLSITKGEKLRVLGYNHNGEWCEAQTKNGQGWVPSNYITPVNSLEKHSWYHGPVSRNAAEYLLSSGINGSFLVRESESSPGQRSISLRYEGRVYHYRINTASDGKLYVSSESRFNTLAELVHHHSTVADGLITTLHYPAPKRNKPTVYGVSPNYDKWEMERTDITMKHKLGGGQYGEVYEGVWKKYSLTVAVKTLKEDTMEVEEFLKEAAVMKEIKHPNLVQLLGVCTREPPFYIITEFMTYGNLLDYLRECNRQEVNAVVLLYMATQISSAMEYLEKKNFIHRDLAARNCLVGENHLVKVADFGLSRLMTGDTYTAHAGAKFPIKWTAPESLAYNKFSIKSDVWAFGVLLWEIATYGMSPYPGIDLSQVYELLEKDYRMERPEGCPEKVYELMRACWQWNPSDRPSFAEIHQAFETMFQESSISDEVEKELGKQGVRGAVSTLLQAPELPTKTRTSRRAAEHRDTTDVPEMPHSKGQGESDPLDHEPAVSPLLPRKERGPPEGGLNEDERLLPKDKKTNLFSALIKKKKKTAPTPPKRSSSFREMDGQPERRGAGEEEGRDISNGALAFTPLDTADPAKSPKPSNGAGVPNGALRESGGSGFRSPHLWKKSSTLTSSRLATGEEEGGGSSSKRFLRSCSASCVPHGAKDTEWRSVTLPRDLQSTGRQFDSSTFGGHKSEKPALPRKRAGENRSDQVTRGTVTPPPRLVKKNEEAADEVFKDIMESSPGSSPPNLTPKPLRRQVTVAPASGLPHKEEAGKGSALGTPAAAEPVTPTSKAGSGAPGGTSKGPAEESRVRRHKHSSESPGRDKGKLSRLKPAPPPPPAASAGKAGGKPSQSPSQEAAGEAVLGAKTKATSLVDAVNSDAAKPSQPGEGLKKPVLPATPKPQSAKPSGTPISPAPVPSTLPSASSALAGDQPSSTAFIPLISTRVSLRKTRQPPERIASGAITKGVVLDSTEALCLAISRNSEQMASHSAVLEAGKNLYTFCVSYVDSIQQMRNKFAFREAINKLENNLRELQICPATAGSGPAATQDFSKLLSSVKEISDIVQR
Chain of Proto-oncogene tyrosine-protein kinase receptor Ret (P07949 whole entry): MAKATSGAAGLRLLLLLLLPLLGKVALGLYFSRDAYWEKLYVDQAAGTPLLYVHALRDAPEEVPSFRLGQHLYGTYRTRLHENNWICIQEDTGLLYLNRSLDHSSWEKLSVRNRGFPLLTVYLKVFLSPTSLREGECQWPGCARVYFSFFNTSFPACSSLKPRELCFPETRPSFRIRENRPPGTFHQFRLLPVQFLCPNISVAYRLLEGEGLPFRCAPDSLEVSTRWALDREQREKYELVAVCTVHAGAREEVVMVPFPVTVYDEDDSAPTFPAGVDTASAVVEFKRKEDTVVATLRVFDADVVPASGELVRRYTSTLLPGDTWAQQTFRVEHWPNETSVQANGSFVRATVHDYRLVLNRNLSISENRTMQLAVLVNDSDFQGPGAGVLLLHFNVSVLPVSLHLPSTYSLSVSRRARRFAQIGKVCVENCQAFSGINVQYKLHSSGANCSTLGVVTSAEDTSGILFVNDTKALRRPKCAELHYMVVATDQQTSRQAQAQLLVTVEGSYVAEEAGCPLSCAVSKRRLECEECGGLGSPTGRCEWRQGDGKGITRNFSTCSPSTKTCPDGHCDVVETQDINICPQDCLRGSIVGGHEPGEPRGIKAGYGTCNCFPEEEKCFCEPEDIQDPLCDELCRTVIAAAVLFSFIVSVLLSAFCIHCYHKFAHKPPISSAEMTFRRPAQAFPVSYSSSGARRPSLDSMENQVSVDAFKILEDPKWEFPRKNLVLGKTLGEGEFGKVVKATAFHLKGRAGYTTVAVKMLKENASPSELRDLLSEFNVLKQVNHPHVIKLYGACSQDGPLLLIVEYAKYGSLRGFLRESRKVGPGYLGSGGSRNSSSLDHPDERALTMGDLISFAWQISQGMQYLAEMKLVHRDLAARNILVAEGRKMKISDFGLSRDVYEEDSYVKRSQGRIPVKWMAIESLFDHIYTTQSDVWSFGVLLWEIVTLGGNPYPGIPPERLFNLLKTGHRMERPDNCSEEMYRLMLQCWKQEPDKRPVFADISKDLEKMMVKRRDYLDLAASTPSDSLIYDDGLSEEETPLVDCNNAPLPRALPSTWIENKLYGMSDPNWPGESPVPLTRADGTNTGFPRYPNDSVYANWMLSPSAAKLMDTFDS
Chain of MAP kinase-interacting serine/threonine-protein kinase 2 (Q9HBH9 whole entry): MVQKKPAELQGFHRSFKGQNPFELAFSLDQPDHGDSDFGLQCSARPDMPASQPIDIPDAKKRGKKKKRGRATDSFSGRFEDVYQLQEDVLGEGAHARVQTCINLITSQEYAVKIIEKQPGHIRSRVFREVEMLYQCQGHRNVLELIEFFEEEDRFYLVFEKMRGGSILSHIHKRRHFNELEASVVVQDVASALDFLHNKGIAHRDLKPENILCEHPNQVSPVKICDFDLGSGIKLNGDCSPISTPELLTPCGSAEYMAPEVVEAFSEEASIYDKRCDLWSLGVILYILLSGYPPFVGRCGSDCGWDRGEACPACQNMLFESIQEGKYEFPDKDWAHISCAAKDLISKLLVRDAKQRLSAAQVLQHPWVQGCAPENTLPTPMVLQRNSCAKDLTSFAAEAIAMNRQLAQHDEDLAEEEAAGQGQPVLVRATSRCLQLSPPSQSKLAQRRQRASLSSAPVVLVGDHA
Chain of Vascular endothelial growth factor receptor 2 (P35968 whole entry): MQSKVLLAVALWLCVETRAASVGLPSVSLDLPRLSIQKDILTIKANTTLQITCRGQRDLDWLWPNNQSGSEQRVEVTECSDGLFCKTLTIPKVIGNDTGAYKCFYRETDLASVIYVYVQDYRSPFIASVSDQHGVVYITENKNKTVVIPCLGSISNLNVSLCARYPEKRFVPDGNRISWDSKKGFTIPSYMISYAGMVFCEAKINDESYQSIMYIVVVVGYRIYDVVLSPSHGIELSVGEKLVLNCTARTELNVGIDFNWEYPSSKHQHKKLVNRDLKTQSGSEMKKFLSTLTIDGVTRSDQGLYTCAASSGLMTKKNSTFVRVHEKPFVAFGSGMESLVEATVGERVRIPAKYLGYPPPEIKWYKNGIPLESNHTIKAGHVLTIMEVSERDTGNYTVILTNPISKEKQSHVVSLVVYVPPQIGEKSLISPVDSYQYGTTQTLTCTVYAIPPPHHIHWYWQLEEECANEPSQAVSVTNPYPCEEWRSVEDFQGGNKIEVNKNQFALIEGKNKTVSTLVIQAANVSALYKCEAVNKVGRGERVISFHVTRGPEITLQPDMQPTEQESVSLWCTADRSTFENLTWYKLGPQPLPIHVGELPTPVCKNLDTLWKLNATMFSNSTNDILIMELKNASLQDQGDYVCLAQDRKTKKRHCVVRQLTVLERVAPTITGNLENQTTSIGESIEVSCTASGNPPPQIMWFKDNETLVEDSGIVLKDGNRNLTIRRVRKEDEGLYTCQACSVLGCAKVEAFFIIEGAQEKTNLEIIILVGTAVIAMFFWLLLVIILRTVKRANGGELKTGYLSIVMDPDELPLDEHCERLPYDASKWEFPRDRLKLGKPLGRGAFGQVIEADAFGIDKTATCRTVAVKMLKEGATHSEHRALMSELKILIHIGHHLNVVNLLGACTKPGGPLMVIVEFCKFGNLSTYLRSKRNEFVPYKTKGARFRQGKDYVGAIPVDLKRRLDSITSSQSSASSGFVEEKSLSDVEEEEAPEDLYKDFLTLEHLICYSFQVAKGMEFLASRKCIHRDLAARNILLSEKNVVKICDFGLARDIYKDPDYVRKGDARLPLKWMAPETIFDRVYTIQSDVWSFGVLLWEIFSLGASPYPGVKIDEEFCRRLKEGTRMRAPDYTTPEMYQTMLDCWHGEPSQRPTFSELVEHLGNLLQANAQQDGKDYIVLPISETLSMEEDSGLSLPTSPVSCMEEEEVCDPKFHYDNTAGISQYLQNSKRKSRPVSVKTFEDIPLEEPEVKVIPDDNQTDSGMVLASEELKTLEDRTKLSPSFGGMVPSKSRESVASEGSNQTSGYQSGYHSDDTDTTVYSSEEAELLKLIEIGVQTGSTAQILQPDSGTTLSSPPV
Chain of MAP kinase-interacting serine/threonine-protein kinase 1 (Homo sapiens) (Q9BUB5 whole entry, looked up): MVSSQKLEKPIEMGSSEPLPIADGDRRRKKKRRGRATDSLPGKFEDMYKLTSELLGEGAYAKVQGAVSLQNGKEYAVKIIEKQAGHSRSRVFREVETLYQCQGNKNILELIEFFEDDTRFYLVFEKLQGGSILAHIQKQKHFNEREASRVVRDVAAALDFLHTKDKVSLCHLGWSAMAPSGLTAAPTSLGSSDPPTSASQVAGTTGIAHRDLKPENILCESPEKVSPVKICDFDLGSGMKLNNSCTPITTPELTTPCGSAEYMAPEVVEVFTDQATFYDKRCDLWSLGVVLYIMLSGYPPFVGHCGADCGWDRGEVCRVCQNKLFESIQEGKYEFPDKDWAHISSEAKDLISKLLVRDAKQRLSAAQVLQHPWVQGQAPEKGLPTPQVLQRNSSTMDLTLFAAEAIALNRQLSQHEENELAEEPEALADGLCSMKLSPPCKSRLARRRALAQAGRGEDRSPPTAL

Question: Which solubility [1] does the source give for `O=C(c1ccc(-c2cn3c(-c4ccc(O)cc4)cnc3cn2)cc1)N1CCOCC1` here?
Answer: 11.5 µg/mL (≈ 28.7 µM)

Question: What does the source list for `CC(C)Oc1cc(-c2cncc(-c3cnn(C4COC4)c3)c2)ccc1C(N)=O`?
Answer: IC50 [2]: 200 nM; AUC [3]: 2080 ng·h/mL; inhibition [4]: > 90%

Question: With `CCN1CCN(Cc2ccc(NC(=O)COc3ccc(-c4cccnc4)cc3)cc2C(F)(F)F)CC1` as the compound, how does the IC50 [5] read?
Answer: > 10000 nM

Question: With `CN1CCN(C(=O)c2ccc(-c3ccc4ncc(-c5ccc(C#N)cc5)n4n3)cc2)CC1` as the compound, how does the IC50 [6] read?
Answer: 30 nM

Question: For `CC(=O)N1CCN(C(=O)c2ccc(-c3cn4c(-c5ccc(O)cc5)cnc4cn3)cc2)CC1`, which solubility [1] is on record?
Answer: 144 µg/mL (≈ 326 µM)

Question: For `CN1CCN(C(=O)c2ccc(-c3cn4c(-c5ccc(O)cc5)cnc4cn3)cc2)CC1`, which solubility [1] is on record?
Answer: 144 µg/mL (≈ 348 µM)

Question: With `NC(=O)c1ncn([C@@H]2O[C@H](CO)[C@@H](O)[C@H]2O)n1` [RIBAVIRIN] as the compound, how does the Kd [7] read?
Answer: 8400 nM

Question: Which solubility [8] does the source give for `CC(C)Oc1cc(-c2cccnc2)ccc1C(N)=O` here?
Answer: 45 µg/mL (≈ 176 µM)

Question: For `N#Cc1ccc(-c2cnc3ccc(-c4ccc(C(=O)N5CCOCC5)cc4)cn23)cc1` [TINODASERTIB], which inhibition in vivo at 50 mg/kg (K562 [9]) is on record?
Answer: 110%

Question: What about the inhibition in vivo at 25 mg/kg (K562 [10]) of the same compound?
Answer: 107%

Question: For `CCN1CCN(Cc2ccc(NC(=O)CNc3ccc(-c4cccnc4)cc3)cc2C(F)(F)F)CC1`, which IC50 [5] is on record?
Answer: > 10000 nM

Question: Which IC50 [6] does the source give for `CN1CCN(C(=O)c2ccc(-c3cn4c(-c5ccc(C(=O)NO)cc5)cnc4cn3)cc2)CC1` here?
Answer: 30 nM

Question: With `CN1CCN(Cc2ccc(NC(=O)CNc3ccc(-c4ccc(NC(=O)C5CC5)nc4)cc3F)cc2C(F)(F)F)CC1` as the compound, how does the IC50 [2] read?
Answer: 280 nM

Question: And the inhibition [11]?
Answer: > 90%

Question: And the IC50 [12]?
Answer: < 24 nM

Question: What about the IC50 [13] of the same compound?
Answer: < 24 nM

Question: What about the inhibition [4] of the same compound?
Answer: > 90%

Question: What about the IC50 [14] of the same compound?
Answer: < 24 nM

Question: For `CCN1CCN(Cc2ccc(NC(=O)CNc3ccc(-c4ccc(NC(=O)C5CC5)nc4)cc3)cc2C(F)(F)F)CC1`, which IC50 [12] is on record?
Answer: < 24 nM

Question: And the IC50 [13]?
Answer: < 24 nM

Question: And the half-life [15]?
Answer: 2.1 h

Question: And the IC50 [14]?
Answer: < 24 nM
